Values after ≈ are worked out from the molar mass of the structure shown. Active and inactive are the calls of the source. No cut-off for these calls is given here.
Columns and labels:
HepG2 [1] = test: Cytotoxicity against human HepG2 cells after 72 hrs by MTT assay; format: functional, cell-based; settings: for IC50: Homo sapiens, HepG2, 72 h
How it was run: (§1)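 Cells seeded at 2 × 10⁴ per well and grown to subconfluence before treatment. MTT (5 mg/mL stock in PBS) added, then 4 h incubation for formazan formation. Formazan dissolved in DMSO and absorbance read at 570 nm. IC50 determined from concentration-dependent inhibition. Assays run in triplicate across three independent experiments, reported as mean ± S.D.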

SGC-7901 [2] = test: Cytotoxicity against human SGC7901 cells assessed as growth inhibition at 40 ug/mL after 72 hrs by MTT assay; format: functional; settings: SGC-7901, 72 h, read-out: GI
How it was run: (§2)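 Growth inhibition by MTT after seeding at 2 × 10⁴ cells per well and growth to subconfluence, with 5-FU as positive control. MTT stock 5 mg/mL in PBS, 4 h formazan formation, then DMSO solubilisation and A570 read. Triplicate wells, three independent experiments, mean ± S.D.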

HepG2 [3] = test: Cytotoxicity against human HepG2 cells assessed as growth inhibition at 40 ug/mL after 72 hrs by MTT assay; format: functional; settings: HepG2, 72 h, read-out: GI; how it was run: as §2
SGC-7901 [4] = test: Cytotoxicity against human SGC7901 cells after 72 hrs by MTT assay; format: functional, cell-based; settings: for IC50: Homo sapiens, SGC-7901, 72 h; how it was run: as §1
NCI-H460 [5] = test: Cytotoxicity against human NCI-H460 cells assessed as growth inhibition at 40 ug/mL after 72 hrs by MTT assay; format: functional; settings: NCI-H460, 72 h, read-out: GI; how it was run: as §2
BGC-823 [6] = test: Cytotoxicity against human BGC823 cells assessed as growth inhibition at 40 ug/mL after 72 hrs by MTT assay; format: functional; settings: BGC-823, 72 h, read-out: GI; how it was run: as §2
BGC-823 [7] = test: Cytotoxicity against human BGC823 cells after 72 hrs by MTT assay; format: functional, cell-based; settings: for IC50: Homo sapiens, BGC-823, 72 h; how it was run: as §1
NCI-H460 [8] = test: Cytotoxicity against human NCI-H460 cells after 72 hrs by MTT assay; format: functional, cell-based; settings: for IC50: Homo sapiens, NCI-H460, 72 h; how it was run: as §1
NCI-H460 [9] = test: Cytotoxicity against human NCI-H460 cells assessed as change in cell morphology at 20 ug/mL after 48 hrs by inverted microscopy; format: functional, cell-based
SGC-7901 [10] = test: Cytotoxicity against human SGC7901 cells assessed as change in cell morphology at 20 ug/mL after 48 hrs by inverted microscopy; format: functional, cell-based

Row | Compound | IC50 (HepG2 [1]) [µg/mL] | inhibition of growth at 40 µg/mL (SGC-7901 [2]) [%] | inhibition of growth at 40 µg/mL (HepG2 [3]) [%] | IC50 (SGC-7901 [4]) [µg/mL] | inhibition of growth at 40 µg/mL (NCI-H460 [5]) [%] | inhibition of growth at 40 µg/mL (BGC-823 [6]) [%] | IC50 (BGC-823 [7]) [µg/mL] | IC50 (NCI-H460 [8]) [µg/mL] | Activity (NCI-H460 [9]) | Activity (SGC-7901 [10]) | Activity (HepG2 [1]) | growth inhibition (GI) (HepG2 [1]) [%] | growth inhibition (GI) (SGC-7901 [4]) [%] | Activity (BGC-823 [7]) | growth inhibition (GI) (BGC-823 [7]) [%] | growth inhibition (GI) (NCI-H460 [8]) [%]
1 | Cn1cc(C(Nc2ccccn2)c2ccc(C(F)(F)F)cc2)c2ccccc21 (centres undefined) | 12.9 (≈ 33.8 µM) | 71.4 | 71.4 | 13.8 (≈ 36.2 µM) | 71.4 | 71.4 | 16.8 (≈ 44 µM) | 16 (≈ 42 µM) |  |  |  |  |  |  |  | 
2 | Fc1ccc(C(Nc2ccccn2)c2c[nH]c3ccccc23)cc1 (centres undefined) | 23 (≈ 72.5 µM) | 71.4 | 71.4 | 21.5 (≈ 67.7 µM) | 71.4 | 71.4 | 21.8 (≈ 68.7 µM) | 24 (≈ 75.6 µM) |  |  |  |  |  |  |  | 
3 | Cn1cc(C(Nc2ccccn2)c2ccc(F)cc2)c2ccccc21 (centres undefined) | 38.6 (≈ 116 µM) |  |  | 51.9 (≈ 157 µM) |  |  | 51.6 (≈ 156 µM) | 49.1 (≈ 148 µM) |  |  |  |  |  |  |  | 
4 | Cn1cc(C(Nc2ccccn2)c2ccncc2)c2ccccc21 (centres undefined) | 42.5 (≈ 135 µM) |  |  | 37.9 (≈ 121 µM) |  |  | 47.1 (≈ 150 µM) | 56 (≈ 178 µM) |  |  |  |  |  |  |  | 
5 | Cn1cc(C(Nc2nc3ccccc3s2)c2ccccc2F)c2ccccc21 (centres undefined) | > 100 |  |  | > 100 |  |  | > 100 | > 100 |  |  |  |  |  |  |  | 
6 | Clc1ccccc1C(Nc1ccccn1)c1c[nH]c2ccccc12 (centres undefined) | 13.1 (≈ 39.2 µM) | 71.4 | 71.4 | 14.9 (≈ 44.6 µM) | 71.4 | 71.4 | 22.7 (≈ 68 µM) | 12.2 (≈ 36.5 µM) | Active | Active |  |  |  |  |  | 
7 | Cn1cc(C(Nc2ccccn2)c2ccc(Cl)cc2)c2ccccc21 (centres undefined) | 25.5 (≈ 73.3 µM) | 70.8 | 73.6 | 25 (≈ 71.9 µM) |  |  | 30.8 (≈ 88.5 µM) | 32.1 (≈ 92.3 µM) |  |  |  |  |  |  |  | 
8 | c1ccc(NC(c2ccncc2)c2c[nH]c3ccccc23)nc1 (centres undefined) | > 100 |  |  | > 100 |  |  | > 100 | > 100 |  |  |  |  |  |  |  | 
9 | O=c1[nH]cc(F)c(=O)[nH]1 [FLUOROURACIL] | 9.3 (≈ 71.5 µM) |  |  | 8.7 (≈ 66.9 µM) |  |  | 8.2 (≈ 63 µM) | 7.2 (≈ 55.4 µM) |  |  | Dose-dependent effect | 66.8 | 66.8 | Dose-dependent effect | 66.8 | 66.8
10 | Cn1cc(C(Nc2ccccn2)c2ccccc2F)c2ccccc21 (centres undefined) | 43.2 (≈ 130 µM) |  |  | 86.2 (≈ 260 µM) |  |  | 64.2 (≈ 194 µM) | 92.6 (≈ 279 µM) |  |  |  |  |  |  |  | 
11 | c1ccc(C(Nc2ccccn2)c2c[nH]c3ccccc23)cc1 (centres undefined) | 27.6 (≈ 92.2 µM) |  |  | 24.9 (≈ 83.2 µM) |  |  | 29.4 (≈ 98.2 µM) | 35.3 (≈ 118 µM) |  |  |  |  |  |  |  | 
12 | Clc1ccccc1C(Nc1nc2ccccc2s1)c1c[nH]c2ccccc12 (centres undefined) | 9 (≈ 23.1 µM) |  |  | 10.5 (≈ 26.9 µM) |  |  | 8.1 (≈ 20.8 µM) | 13.2 (≈ 33.9 µM) | Active | Active |  |  |  |  |  | 
13 | Fc1ccc(C(c2c[nH]c3ccccc23)n2cncn2)cc1 (centres undefined) | 8.4 (≈ 28.7 µM) |  |  | 8.2 (≈ 28.1 µM) |  |  | 10.3 (≈ 35.2 µM) | 10.7 (≈ 36.6 µM) |  |  | Dose-dependent effect |  |  | Dose-dependent effect |  | 
14 | Fc1ccc(C(c2c[nH]c3ccccc23)n2cccn2)cc1 (centres undefined) | 8 (≈ 27.5 µM) |  |  | 8.5 (≈ 29.2 µM) |  |  | 5.7 (≈ 19.6 µM) | 8.5 (≈ 29.2 µM) | Active | Active | Dose-dependent effect |  |  | Dose-dependent effect |  | 
15 | CN(C)Cc1c[nH]c2ccccc12 [GRAMINE] | > 100 |  |  | 77.3 (≈ 444 µM) |  |  | 62.8 (≈ 360 µM) | 74.5 (≈ 428 µM) |  |  |  |  |  |  |  | 
16 | FC(F)(F)c1ccc(C(Nc2ccccn2)c2c[nH]c3ccccc23)cc1 (centres undefined) | 12.1 (≈ 32.9 µM) | 71.4 | 71.4 | 13.5 (≈ 36.7 µM) | 71.4 | 71.4 | 10.1 (≈ 27.5 µM) | 8.6 (≈ 23.4 µM) | Active | Active |  |  |  |  |  | 
17 | Fc1ccccc1C(Nc1nc2ccccc2s1)c1c[nH]c2ccccc12 (centres undefined) | 7 (≈ 18.7 µM) |  |  | 9.4 (≈ 25.2 µM) |  |  | 8.1 (≈ 21.7 µM) | 12.1 (≈ 32.4 µM) |  |  | Dose-dependent effect |  |  | Dose-dependent effect |  | 
18 | Cn1cc(C(Nc2ccccn2)c2ccccn2)c2ccccc21 (centres undefined) | > 100 |  |  | > 100 |  |  | > 100 | > 100 |  |  |  |  |  |  |  | 
19 | c1ccc(NC(c2ccccn2)c2c[nH]c3ccccc23)nc1 (centres undefined) | > 100 |  |  | 51.4 (≈ 171 µM) |  |  | 46.9 (≈ 156 µM) | > 100 |  |  |  |  |  |  |  | 
20 | Cn1cc(C(Nc2ccccn2)c2ccccc2Cl)c2ccccc21 (centres undefined) | 26.5 (≈ 76.2 µM) |  |  | 27.1 (≈ 77.9 µM) |  |  | 39.2 (≈ 113 µM) | 66.7 (≈ 192 µM) |  |  |  |  |  |  |  | 
21 | Clc1ccc(C(Nc2ccccn2)c2c[nH]c3ccccc23)cc1 (centres undefined) | 18.6 (≈ 55.7 µM) | 71.4 | 71.4 | 19.2 (≈ 57.5 µM) | 71.4 | 71.4 | 22.8 (≈ 68.3 µM) | 17.4 (≈ 52.1 µM) |  |  |  |  |  |  |  | 
22 | Fc1ccccc1C(Nc1ccccn1)c1c[nH]c2ccccc12 (centres undefined) | 28.7 (≈ 90.4 µM) | 71.4 | 71.4 | 24.5 (≈ 77.2 µM) | 71.4 | 71.4 | 37.6 (≈ 118 µM) | 24.9 (≈ 78.5 µM) |  |  |  |  |  |  |  | 
